Experiments:
Homo sapiens [1] = species on record: Homo sapiens; assay: Inhibition of human telomerase at 20 uM after 2 hrs by TRAP assay
Procedure, shortened: (§1)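 Modified TRAP with TSG4 substrate primer (0.4 μM) and 50 μM dNTPs in TRAP buffer (pH 8.3, 1.5 mM MgCl2, 68 mM KCl, 0.05% Tween 20, 1 mM EGTA). The mix was heated 90 C 10 min, then iced. Drug was preincubated 2 h at 30 C. SKN-Be neuroblastoma cell extract was added for 30 min at 30 C, then phenol/chloroform extraction. PCR (30 cycles) used 32P-TSG4, CXext primer and Taq. Runs done at least three independent times.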

Homo sapiens [2] = species on record: Homo sapiens; assay: Inhibition of human telomerase at 2 uM after 2 hrs by TRAP assay; procedure, shortened: as §1
Homo sapiens [3] = species on record: Homo sapiens; assay: Inhibition of human telomerase at 10 uM after 2 hrs by TRAP assay; procedure, shortened: as §1
Homo sapiens [4] = species on record: Homo sapiens; assay: Inhibition of human telomerase at 5 uM after 2 hrs by TRAP assay; procedure, shortened: as §1

Question: With `CN(C)CCCNc1cc2c3c(cc(NCCCN(C)C)c4c5ccc6c7c(ccc(c1c34)c75)C(=O)N(CCCN(C)C)C6=O)C(=O)N(CCCN(C)C)C2=O` as the compound, how does the inhibition (Homo sapiens [1]) read?
Answer: 59%

Question: What about the inhibition (Homo sapiens [2]) of the same compound?
Answer: 12%

Question: And the inhibition (Homo sapiens [3])?
Answer: 56%

Question: What about the inhibition (Homo sapiens [4]) of the same compound?
Answer: 47%

Question: Which results are given for `CN(C)CCCNc1cc2c3c(ccc4c5c(NCCCN(C)C)cc6c7c(ccc(c1c34)c75)C(=O)N(CCCN(C)C)C6=O)C(=O)N(CCCN(C)C)C2=O`?
Answer: inhibition (Homo sapiens [1]): 54%; inhibition (Homo sapiens [2]): 8%; inhibition (Homo sapiens [3]): 54%; inhibition (Homo sapiens [4]): 41%

Question: Which results are given for `CN(C)CCCNc1cc2c3c(ccc4c5ccc6c7c(ccc(c1c34)c75)C(=O)N(CCCN(C)C)C6=O)C(=O)N(CCCN(C)C)C2=O`?
Answer: inhibition (Homo sapiens [1]): 59%; inhibition (Homo sapiens [2]): 24%; inhibition (Homo sapiens [3]): 57%; inhibition (Homo sapiens [4]): 39%

Question: For `CN(C)CCCNc1cc2c3c(ccc4c5c(Br)cc6c7c(ccc(c1c34)c75)C(=O)N(CCCN(C)C)C6=O)C(=O)N(CCCN(C)C)C2=O`, which inhibition (Homo sapiens [1]) is on record?
Answer: 59%

Question: What about the inhibition (Homo sapiens [2]) of the same compound?
Answer: 18%

Question: And the inhibition (Homo sapiens [3])?
Answer: 55%

Question: And the inhibition (Homo sapiens [4])?
Answer: 49%
